Data on 5 molecules can be found in publication PMC3418399 (Molecular microbiology, 2012).

Data set [1] concerns human red blood cells. The data set is described as follows: Hemolysis. Type of data set: cell-based. The conditions noted are these: for lysis of red blood cells: ≤100 μM.
The subject of data set [2] is human epithelial (HEp2) cells. Nature of the data set: Toxicity for cultured human epithelial cells. The format is cell-based.
In data set [3] the test system is AD/CDR1 (Wild type CaCdr1p; AD/CaCDR1B). Nature of the data set: Agarose diffusion FLC chemosensitization assay. Type of data set: cell-based, Saccharomyces cerevisiae. The conditions noted are these: for chemosensitization of cells overexpressing CaCdr1p to FLC: ~6 nmole/disk, FLC 40 μg ml^−1.
In data set [4] the target is T1, CaCdr1p-mediated rhodamine 6G efflux in AD/CaCDR1 cells (Candida albicans, UniProt P43071). Nature of the data set: Glucose-dependent rhodamine 6G efflux in whole cells. The format is cell-based.
Data set [5] has as its target T2, Pma1p ATPase (Saccharomyces cerevisiae, UniProt P05030).
T2 sequence (P05030 1-918): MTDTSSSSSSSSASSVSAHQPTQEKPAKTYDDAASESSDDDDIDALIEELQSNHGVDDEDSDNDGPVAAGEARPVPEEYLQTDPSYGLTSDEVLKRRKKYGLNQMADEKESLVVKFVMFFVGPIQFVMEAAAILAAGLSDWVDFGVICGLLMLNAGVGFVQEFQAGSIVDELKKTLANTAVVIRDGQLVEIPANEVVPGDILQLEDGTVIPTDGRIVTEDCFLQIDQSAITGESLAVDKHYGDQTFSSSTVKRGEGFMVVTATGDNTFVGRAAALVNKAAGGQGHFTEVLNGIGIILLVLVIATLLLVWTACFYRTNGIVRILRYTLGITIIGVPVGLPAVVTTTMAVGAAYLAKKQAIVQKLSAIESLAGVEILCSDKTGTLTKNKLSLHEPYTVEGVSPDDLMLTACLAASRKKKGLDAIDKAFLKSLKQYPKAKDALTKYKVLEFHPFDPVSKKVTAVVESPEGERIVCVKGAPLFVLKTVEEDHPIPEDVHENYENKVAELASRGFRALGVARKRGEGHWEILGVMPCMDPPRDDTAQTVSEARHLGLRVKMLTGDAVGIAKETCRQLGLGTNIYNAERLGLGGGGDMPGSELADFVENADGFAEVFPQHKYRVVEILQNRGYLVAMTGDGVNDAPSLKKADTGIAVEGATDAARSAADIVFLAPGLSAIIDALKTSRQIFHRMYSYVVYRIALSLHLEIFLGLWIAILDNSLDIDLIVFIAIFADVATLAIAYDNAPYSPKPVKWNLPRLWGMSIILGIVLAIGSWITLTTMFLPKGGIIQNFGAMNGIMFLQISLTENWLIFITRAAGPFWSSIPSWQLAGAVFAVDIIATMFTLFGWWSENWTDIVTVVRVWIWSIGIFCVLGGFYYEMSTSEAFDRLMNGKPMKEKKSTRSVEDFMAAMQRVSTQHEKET
The data set is described as follows: Pma1p ATPase assay. The format is biochemical. The conditions noted are these: read-out: IC50 Pma1p ATPase; pH 7.0, 10 μM oligomycin.

The target in data set [6] is Cdr1p ATPase (Candida albicans, UniProt P43071). The data set is described as follows: CaCdr1p ATPase inhibition assay. Type of data set: biochemical.
For data set [7], the system named is AD/pABC3 (Control). Nature of the data set: MIC, liquid microdilution. The format is cell-based, Saccharomyces cerevisiae. The conditions noted are these: AD/pABC3, Control; RC21 and rhodamines; CSM pH 7.0, 30°C, 48 h. A general note: In broth dilution the organism is exposed to a series of concentrations in liquid medium.
Data set [8] deals with AD/CDR1 (Wild type CaCdr1p). Nature of the data set: MIC, liquid microdilution. The conditions noted are these: AD/CDR1, Wild type; RC21 and rhodamines; CSM pH 7.0, 30°C, 48 h. The format is cell-based, Saccharomyces cerevisiae.
Data set [9] concerns EL1/TM2 (CaCdr1p G547R). Nature of the data set: MIC, liquid microdilution. The format is cell-based, Saccharomyces cerevisiae. The conditions noted are these: EL1/TM2, G547R; RC21 and rhodamines; CSM pH 7.0, 30°C, 48 h.
Data set [10] concerns EL3 (CaCdr1p Q714K). Nature of the data set: MIC, liquid microdilution. The conditions noted are these: EL3, Q714K; RC21 and rhodamines; CSM pH 7.0, 30°C, 48 h. Type of data set: cell-based, Saccharomyces cerevisiae.
Data set [11] deals with EL4-1 (CaCdr1p Q1226K). Nature of the data set: MIC, liquid microdilution. Type of data set: cell-based, Saccharomyces cerevisiae. The conditions noted are these: EL4-1, Q1226K; RC21 and rhodamines; CSM pH 7.0, 30°C, 48 h.
Data set [12] deals with EL4-2 (CaCdr1p Q1226R). Nature of the data set: MIC, liquid microdilution. The conditions noted are these: EL4-2, Q1226R; RC21 and rhodamines; CSM pH 7.0, 30°C, 48 h. Type of data set: cell-based, Saccharomyces cerevisiae.
The test system of data set [13] is EL6 (CaCdr1p Q1445R). The data set is described as follows: MIC, liquid microdilution. The conditions noted are these: EL6, Q1445R; RC21 and rhodamines; CSM pH 7.0, 30°C, 48 h. The format is cell-based, Saccharomyces cerevisiae.
Data set [14] relates to TM5 (CaCdr1p V674F). The data set is described as follows: MIC, liquid microdilution. The format is cell-based, Saccharomyces cerevisiae. The conditions noted are these: TM5, V674F; RC21 and rhodamines; CSM pH 7.0, 30°C, 48 h.
In data set [15] the test system is AD/pABC3 (Control). The data set is described as follows: Agarose diffusion FLC chemosensitization assay. The conditions noted are these: presence or absence of FLC at 1/4 MIC. The format is cell-based, Saccharomyces cerevisiae.
Data set [16] concerns S. cerevisiae AD/CaCDR1 variants. Nature of the data set: Spontaneous variants resistant to FLC chemosensitization. The format is cell-based, Saccharomyces cerevisiae.
The test system of data set [17] is AD/pABC3 or AD/CaCDR1 cells. Nature of the data set: Rhodamine 6G uptake in de-energised cells. The conditions noted are these: concentrations <20 μM. The format is cell-based, Saccharomyces cerevisiae. The method in brief:
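Host S. cerevisiae and Cdr1p-expressing cells were harvested at log phase, washed, and suspended in 50 mM HEPES-NaOH pH 7.0. They were de-energised with 5 mM 2-deoxyglucose (30 °C, 30 min), then given 15 μM R6G ± test peptide at OD600 1.0. Samples taken at time intervals were boiled 10 min in SDS/mercaptoethanol/Tris pH 6.8 lysis buffer. Released R6G was quantified fluorimetrically against a standard curve in lysis buffer.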

For data set [18], the system named is C. albicans strain CIA4. Nature of the data set: Agarose diffusion / checkerboard FLC chemosensitization. Type of data set: cell-based, Candida albicans. The conditions noted are these: FLC-susceptible strain CIA4; 7.5 nmole RC21. Summed up:
(§1)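 Agarose diffusion on C. albicans clinical isolates. Base CSM-ura with FLC at the indicated concentration was solidified with 0.6% agarose. Cells were layered over it in CSM-ura overlay (0.4% agarose plus FLC). Crude, non-HPLC-purified test peptide (7.5 nmole) was dried on a paper disk at 37 °C for 1-2 h and placed on the overlay. Plates were incubated at 30 °C for 48 h, and inhibition-zone diameters were compared with and without FLC.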

For data set [19], the system named is C. albicans strain MML33 (deleted of both copies of CDR1). Described as above. The format is cell-based, Candida albicans. The conditions noted are these: 7.5 nmole RC21. The method in brief: as §1
The target in data set [20] is T1, CaCdr1p-mediated rhodamine 6G efflux in AD/CaCDR1 cells. The conditions noted are these: 1.25 μM; S. cerevisiae strain overexpressing CaCdr1p; ref Holmes et al., 2008; cited from earlier work.
Data set [21] deals with CaCdr2p. The conditions noted are these: 1.25 μM; strain overexpressing CaCdr2p; ref Holmes et al., 2008; cited from earlier work.
Data set [22] relates to C. albicans MML611. The conditions noted are these: 0.62 μM; FLC-resistant MML611; ref Holmes et al., 2008; cited from earlier work.
Data set [23] deals with C. albicans MML610. The conditions noted are these: 0.62 μM; FLC-susceptible parental strain MML610; ref Holmes et al., 2008; cited from earlier work.

The term IC50 denotes the concentration that gives 50% inhibition. What is called MIC is the smallest concentration in the dilution series that meets the test's criterion for growth inhibition. A low value points to a more susceptible organism.

“Also recorded” adds a separate entry of the source. Where two headings read alike, the source gives them in different places. Non-standard residues stand in square brackets, D forms with d.

T1 sequence (P43071 whole entry): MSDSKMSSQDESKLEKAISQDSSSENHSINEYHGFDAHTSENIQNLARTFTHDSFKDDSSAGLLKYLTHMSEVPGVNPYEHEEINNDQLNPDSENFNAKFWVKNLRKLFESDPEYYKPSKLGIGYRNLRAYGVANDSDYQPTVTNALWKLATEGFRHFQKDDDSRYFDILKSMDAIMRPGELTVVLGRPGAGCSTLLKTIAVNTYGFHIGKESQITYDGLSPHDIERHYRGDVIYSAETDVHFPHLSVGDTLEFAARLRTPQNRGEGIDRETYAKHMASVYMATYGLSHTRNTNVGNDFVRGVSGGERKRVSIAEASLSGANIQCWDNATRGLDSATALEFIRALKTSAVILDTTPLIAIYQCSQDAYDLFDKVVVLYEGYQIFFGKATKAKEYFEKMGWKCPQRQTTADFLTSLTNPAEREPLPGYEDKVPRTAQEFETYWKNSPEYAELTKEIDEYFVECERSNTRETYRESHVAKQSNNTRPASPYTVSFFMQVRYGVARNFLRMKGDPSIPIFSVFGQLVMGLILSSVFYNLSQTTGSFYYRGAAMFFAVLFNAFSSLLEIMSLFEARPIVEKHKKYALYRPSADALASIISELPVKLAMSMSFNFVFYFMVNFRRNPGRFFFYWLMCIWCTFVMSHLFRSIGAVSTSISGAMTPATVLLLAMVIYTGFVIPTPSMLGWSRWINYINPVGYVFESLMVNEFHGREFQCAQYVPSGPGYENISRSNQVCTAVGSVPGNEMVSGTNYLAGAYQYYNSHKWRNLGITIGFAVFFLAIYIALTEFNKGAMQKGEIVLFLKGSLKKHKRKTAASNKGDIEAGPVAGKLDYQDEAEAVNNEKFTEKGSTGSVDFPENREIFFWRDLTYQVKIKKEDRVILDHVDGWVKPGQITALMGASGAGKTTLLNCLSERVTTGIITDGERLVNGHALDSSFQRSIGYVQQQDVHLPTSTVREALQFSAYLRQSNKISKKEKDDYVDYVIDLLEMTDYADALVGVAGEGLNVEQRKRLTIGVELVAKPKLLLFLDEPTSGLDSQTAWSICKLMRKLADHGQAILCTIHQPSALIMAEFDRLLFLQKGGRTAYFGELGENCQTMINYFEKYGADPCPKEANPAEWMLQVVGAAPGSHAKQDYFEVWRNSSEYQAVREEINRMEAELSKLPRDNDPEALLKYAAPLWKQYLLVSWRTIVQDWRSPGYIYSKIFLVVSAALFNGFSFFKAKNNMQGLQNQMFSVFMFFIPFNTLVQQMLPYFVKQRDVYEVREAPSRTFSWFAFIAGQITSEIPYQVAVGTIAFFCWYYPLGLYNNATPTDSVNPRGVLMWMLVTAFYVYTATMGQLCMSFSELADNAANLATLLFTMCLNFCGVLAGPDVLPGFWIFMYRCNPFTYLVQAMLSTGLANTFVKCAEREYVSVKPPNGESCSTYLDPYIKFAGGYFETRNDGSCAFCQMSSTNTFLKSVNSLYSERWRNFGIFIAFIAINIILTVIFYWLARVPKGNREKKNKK
Chain of Cdr1p ATPase (P43071 whole entry): as above

As for `C[C@@H]1[C@H](O)[C@@H](C)/C=C/C=C/C=C/C=C/C=C/C=C/C=C/[C@H](O[C@@H]2O[C@H](C)[C@@H](O)[C@H](N)[C@@H]2O)C[C@@H]2O[C@](O)(C[C@@H](O)C[C@@H](O)[C@H](O)CC[C@@H](O)C[C@@H](O)CC(=O)O[C@H]1C)C[C@H](O)[C@H]2C(=O)O` [Amphotericin B], the “concentration causing complete lysis of red blood cells” value in [1] (human) came out at 3 µM. In addition, in [2] (human), the “concentration rendering human epithelial cells inviable” value is 15 µM.
Regarding D-NH2-FFKW(Mtr)QRRR-CONH2 [RC21v1], the “chemosensitization of CaCdr1p-dependent FLC resistance” value in [3] (agarose diffusion assays, amount not stated (partly data not shown)) is “ineffective”. Besides, the “chemosensitization of cells overexpressing CaCdr1p to FLC” value in [3] (agarose diffusion) was “inactive”. Also, the “concentration required to obtain a significant effect on R6G efflux” value in data set [4] (effect independent of glucose, non-specific membrane permeabilization) is on record as “At least 40 μM”.
Take “D-NH2-FFKWQRRR-CONH2 (H-[dF][dF][dK][dW][dQ][dR][dR][dR]-NH2)”: the IC50 in data set [5] is 5 µM.
For the molecule “D-NH2-FFKWQRRR-CONH2 + Mtr (H-[dF][dF][dK][dW][dQ][dR][dR][dR]-NH2; also: + Mtr, position not given here) [RC21]”, in data set [6] (IC50 = 20 → 1.3 μM), the “increase in potency against CaCdr1p ATPase activity during deconvolution” value came to 16 fold. For the same molecule, the “mode of inhibition of CaCdr1p ATPase” value in data set [6] (preincubation of membranes with ATP) is listed as “not a competitive inhibitor”. Moreover, the IC50 in data set [5] was determined as 5 µM. For the same molecule, the MIC is greater than 20 µM in data set [7]; 20 µM in data set [8]; 20 µM in [9]; 20 µM in [10]; 20 µM in [11]; 20 µM in data set [12]. Also, the MIC in [13] and in data set [14] was 20 µM in each case. Moreover, in [15], the “effect on growth of strain AD/pABC3” value was “no effect”. In [3] (crude RC21 6 nmole/disk, FLC at 1/4 MIC), the “inhibition of FLC resistance mediated by over-expression in S. cerevisiae of CaCdr1p” value is given as “inhibited FLC resistance”. Besides, the “Resistance to FLC chemosensitization” value is listed as “High” in data set [16] (variant C1, Q1226K, External loop 4); “High” in data set [16] (variant C2, G547R, TMD1, TMS2); “Moderate” in [16] (variant E1, V674F, TMD1, TMS5); “Moderate” in data set [16] (variant E2, V674F, TMD1, TMS5); “High” in data set [16] (variant F1, Q1226K, External loop 4); “High” in data set [16] (variant F2, Q1226K, External loop 4). The “Resistance to FLC chemosensitization” value was “High” in data set [16] (variant F3, Q714K, External loop 3) and “High” in data set [16] (variant HE2, Q1226R, External loop 4). In data set [17], the “effect on the rate of uptake of R6G” value is given as “no significant effect”. The “lysis of red blood cells” value in data set [1] is given as “did not lyse; also recorded: did not hemolyse”. The “effect on FLC susceptibility” value in data set [18] was “conferred increased FLC susceptibility”; in data set [19] it was “minor effect”. In addition, the entries for the “inhibition of glucose-dependent R6G efflux” value in [20], in data set [22] and in data set [23] were 90%, 90% and “detectably inhibited”, respectively. In addition, the “effect on glucose-dependent R6G efflux” value in data set [21] is on record as “no effect”.
Regarding “RC21v2: HPLC-purified RC21 derivative with a single Mtr group attached to one of its three C-terminal arginine residues (FFKWQRRR)”, the IC50 in data set [5] is 5 µM. Further, in data set [3] (~5.5 nmol per disk, agarose diffusion), the “chemosensitization of yeast over-expressing CaCdr1p to FLC” value was “chemosensitized”. Moreover, in data set [3] (agarose diffusion), the “chemosensitization of cells overexpressing CaCdr1p to FLC” value is “chemosensitized”. In addition, the “Resistance to FLC chemosensitization” value in data set [16] (variant R1, Q714K, External loop 3) is given as “High”; in data set [16] (variant R2, Q1445K, External loop 6) it was “High”; in data set [16] (variant R3, Q1226K, External loop 4), “High”; in [16] (variant R4, Q1226K, External loop 4) it was “High”. The “inhibition of glucose-dependent R6G efflux” value in data set [4] (1.25 μM, after 5 minutes of preincubation) is “fully inhibited”. Further, the “lysis of red blood cells” value in data set [1] is on record as “did not lyse; also recorded: did not hemolyse”. Further, the “effect on growth or viability of a human epithelial cell line” value in data set [2] (100 μM (≤100 μM in Fig. 7 legend)) is “did not affect; also recorded: did not kill”.
